Source: PubChem
TNF death inh – inhibitors of TNF-alpha induced necroptosis in Jurkat FADD-/- cells; Jurkat FADD-/- TNF necroptosis rescue, ATP luminescence, 24 h; 0 = TNF only, 100 = no-TNF cells; activation (protection from cell death), % at 10 µM; 0.068% of 220,000 active; AID 463075;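 active means activation, meaning protection from cell death, of at least 50% relative to plate controls; inactive means activation below 50%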;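 further: necroptosis triggered by 40 ng/mL TNF-alpha added together with compound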
PERK inh – blocks human PERK kinase; Q9NZJ5; CHO PERK-DD fusion, SEAP luminescence translation reporter; inhibition, % at 5.6 µM; 0.17% of 220,000 active; AID 1416;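 active means inhibition above the mean inhibition of all tested compounds plus 3 SD, set separately per screening campaign, cut at about 2.9% in these data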;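 further: PERK kinase domain activated by AP20187 dimerizer at 100 nM; 0% = DMSO with dimerizer and 100% = rapamycin at 8.4 µM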
Rad51 HR inh – blocks human Rad51 in homologous recombination; inhibition, % at 10 µM; 0.085% of 200,000 active; hRad51 DNA strand exchange, fluorescence dequenching;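 active means inhibition above 40% at the single screening dose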;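 further: 0% = DMSO control wells and 100% = blanks with heterologous ssDNA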
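Test system: preformed human Rad51 ssDNA filaments. Compound dosing: single dose, 10 µM final compound. Incubation: filaments 15 min 37 °C, then compound 30 min. Technique: FRET fluorescence dequenching, excitation 485 nm, emission 520 nm. Read-out basis: percent inhibition from fluorescence, normalised to plate control and blank means. Benchmarks: plate controls and plate blanks.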
L929 necroptosis – blocks zVAD induced death of L929 cells; 0.38% of 220,000 active; AID 1377; L929 zVAD necroptosis rescue, ATP luminescence, 24 h; with zVAD 60 µM; viability rescue, % at 10 µM;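 active means activation, scaled between plate controls, above about 75%, limit read from the data; inactive means activation under that limit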;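 further: 0% = zVAD with DMSO and 100% = DMSO alone without zVAD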
Efa HMGR inh – blocks class II HMG-CoA reductase of Enterococcus faecalis | purified E. faecalis HMGR, NADPH absorbance 340 nm kinetic | inhibition, % at 10 µM | 0.41% of 190,000 active | AID 1066;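 active means inhibition above a set limit, the median over all tested compounds plus 3 SD, cut at about 9.5% in these data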;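 further: enzyme runs in reverse so mevalonate oxidation gives rising NADPH absorbance; 0% = complete reaction with DMSO and 100% = background rate lacking mevalonate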
Active calls of the source: *; x = not tested or not shown. Rows were chosen to be rich in hits. Some 1% of all compounds tested hit in one or more screens of this group.

SMILES	TNF death inh	PERK inh	Rad51 HR inh	L929 necroptosis	Efa HMGR inh
CCN1CCCc2cc(CN(CCN3CCOCC3)C(=S)Nc3ccccc3C)ccc21	1.1	0.0	-2.8	1.1	10.2*
Cc1ccc(NC(=O)CN2C(=O)NC(C)(CCc3ccccc3)C2=O)cc1 (centres undefined)	-1.2	0.2	-5.6	2.8	3.5
Cc1nc(SC2CC(=O)N(c3ccccc3)C2=O)n[nH]1 (centres undefined)	2.1	1.9	-2.5	2.2	12.7*
CCOc1ccccc1N1CCN(Cc2cn[nH]c2-c2ccc(F)cc2)CC1	3.4	-1.0	11.7	1.1	x
CCOC(=O)c1sc(NC(=O)CSc2nccc(C)n2)c(C#N)c1C	0.0	-0.1	x	-0.2	-1.1
OCC1CCCC(n2cnc3c(=S)nc[nH]c32)O1 (centres undefined)	1.4	1.1	18.5	0.0	x
O=C(N/N=C/c1ccncc1)c1ccccc1	-2.2	3.6*	-9.2	-0.2	-3.9
CCc1nnc(NS(=O)(=O)c2ccc(N=CC3=C(O)CC(C)(C)CC3=O)cc2)s1	-0.6	1.3	x	0.8	-8.4
Cc1oc(-c2cccc(C(F)(F)F)c2)nc1CN1CCOCC1	-0.1	0.6	7.9	7.0	-3.0
COc1ccc(-c2onc3ccc(Cl)cc23)cc1OC	-5.9	-0.6	x	75.0*	x
COCCOC(=O)c1c(NC(=O)CN2CCOCC2)sc(C(N)=O)c1C	-0.7	0.1	-4.6	-0.1	16.9*
COc1ccccc1NC(=O)Cn1cnc2c(cnn2-c2ccccc2)c1=O	-0.2	-0.7	1.8	0.3	11.6*
COc1ccc2c3c1OC1CC(O)C=CC31CCN(C)C2 (centres undefined)	1.4	3.1*	-9.3	-0.4	x
CCOC(=O)c1ccc(NC(=O)CSc2ccc(-c3ccncc3)nn2)cc1	2.2	0.1	-4.0	1.2	-2.9
CCN(Cc1cc(=O)n2ccsc2n1)Cc1nc2ccccc2c(=O)[nH]1	-0.5	0.4	-1.6	0.8	11.3*
COC(=O)C1=C(C(=O)OC)[C@@H]2N(C)c3ccccc3[C@@]23C[C@@H](CO)N(C(=O)NCCBr)C3=N1	-0.9	x	-1.7	1.0	x
Cc1cc(=O)c(C(=O)O)nn1-c1ccccc1	1.3	1.1	4.7	0.8	-8.4
Cc1ccc(S(=O)(=O)n2[nH]c(=O)cc2NC(=O)c2cccs2)cc1	0.8	0.1	-1.2	-0.5	10.7*
Cc1cc(Oc2ccc(=O)n(C)n2)nc(=S)[nH]1	-0.2	2.3	-4.2	0.0	-12.2
Cn1cc(S(=O)(=O)NCc2ccc(Cl)cc2)c(=O)n(C)c1=O	0.5	1.1	x	-0.4	x
O/N=C/c1ccc2cccc(O)c2n1	0.7	3.7*	6.6	-1.0	x
Cc1ccc(CCNC(=O)CCc2nc3ccccc3[nH]2)cc1	1.9	0.9	4.7	-0.3	-5.5
COc1ccc(/C=C/C(=O)C2CC2)cc1COc1cccc(C)c1C	0.1	0.3	x	0.6	x
S=c1[nH]nc(C(c2ccccc2)C2CCCCC2)o1 (centres undefined)	-0.6	0.3	-15.1	-0.3	x
Cc1cccc(C(=O)NC2CCN(C(=O)Nc3ccccc3C)CC2)c1	2.3	-0.3	-3.3	4.8	14.1*
SMILES	TNF death inh	PERK inh	Rad51 HR inh	L929 necroptosis	Efa HMGR inh
COc1ccc(Nc2nc(-c3ccccc3)c(C(=O)Nc3cccnc3)s2)cc1	3.1	0.2	-6.8	-1.2	-9.6
C/C(=N/NC(=O)c1cc(O)c(O)c(O)c1)c1ccc([N+](=O)[O-])cc1	-1.4	0.2	10.3	1.1	20.9*
CCOC(=O)C1CCN(C(=O)c2c(-c3ccccc3)noc2C)CC1	1.0	0.1	-5.0	-0.1	14.2*
COc1ccc(/C=N/NC(=O)c2ccncc2)cc1Cn1nc([N+](=O)[O-])c(Br)c1C	3.7	0.0	18.9	1.7	-2.7
COc1cccc(/C=C/C(=O)c2cccc([N+](=O)[O-])c2)c1OC	-5.2	-0.1	80.3*	0.0	-7.6
CC(C)(C)NC(=O)Cn1c(Cl)nc2ccccc21	1.0	0.4	-5.7	1.3	-1.5
COC(=O)C1=C(CSc2nc3c(cc2C#N)CN(C)CC3)OC(N)=C(C#N)C1c1ccc(F)cc1 (centres undefined)	-3.3	0.5	-12.8	-0.2	14.0*
Cc1nc2ccccc2c(=O)n1/N=C/c1ccccn1	-2.5	3.0*	9.7	0.0	0.5
CN(C)c1ccc2c3c(ccc(N(C)C)c13)COC2	0.9	0.8	x	0.3	14.8*
O=Cc1ccc(-c2ccc(Cl)cc2Cl)[nH]1	-0.8	4.2*	x	1.2	-13.7
CC1CCC(C(C)C)C(OCC(O)CNC(C)C)C1 (centres undefined)	4.0	-1.6	2.3	0.1	x
COC(=O)[C@H](Cc1ccccc1)NC(=O)O[C@@H]1C(=O)c2cc(Br)ccc2O[C@H]1c1cccc(OC)c1	0.5	-0.1	x	7.0	11.1*
CCNC(=S)NNC(=O)C1CCCCC1	0.2	2.9*	0.9	0.1	-2.6
C=CCn1c(O)c(C=Nc2ccc(CN3CCCCC3)cc2)c(=O)[nH]c1=S	-4.9	0.4	-2.4	0.3	x
COc1cc(/C=C/C(=O)O)cc2c1OCCO2	1.2	-0.6	4.7	3.7	0.4
Cc1ccccc1-n1nc(C(=O)O)cc1-c1ccccc1	0.2	3.1*	-0.7	0.4	5.3
COc1ccc(N=C2S/C(=C\c3ccc(OCC(=O)O)cc3)C(=O)N2CCc2c[nH]c3ccccc23)cc1	2.2	0.7	-7.9	-2.8	10.4*
O=C1OCC2OC(O)C(O)C(O)C2OC(=O)c2cc(O)c(O)c(O)c2-c2c(O)c(O)c3oc(=O)c4c(c(O)c(O)c5oc(=O)c2c3c54)-c2c1cc(O)c(O)c2O (centres undefined)	-0.4	x	68.0*	0.6	x
Cc1ccccc1NC(=O)NCCCN1CCCC1	0.7	3.5*	-3.1	-0.5	-2.4
O=C(Nc1cccc2ccccc12)N1N=CCC1c1ccccc1 (centres undefined)	64.4*	-1.1	-11.0	-0.3	x
CCOC(=O)Cn1cc(C#N)c2cccc(CC)c21	0.2	3.3*	1.7	-1.8	-8.6
COc1ccc2ccccc2c1/C=N/NC(=O)c1sc(N)c(C#N)c1C	2.5	-0.2	x	1.0	-3.5
Clc1cccc(CN2CCC(Cc3ccccc3)CC2)c1	-0.5	0.2	-3.2	-0.4	14.2*
CC(C)Cn1c(S(=O)(=O)O)nc2ccccc21	2.1	3.5*	-23.5	0.5	x
CN(C)/C=C/C(=O)c1ccc(Cl)cc1	-4.9	0.3	-5.2	0.8	-0.8
Fc1cccc(Cl)c1CNn1cn[nH]c1=S	0.9	1.6	x	0.5	0.7
CC1(C)Cc2c(C#N)c(NCc3ccco3)nc(-c3ccco3)c2CO1	-2.1	0.0	1.4	-1.2	12.3*
COc1ccc(C(=O)N/N=C/c2ccccc2C(=O)O)cc1OC	1.2	1.2	40.8*	-0.3	x
